Measured values from different studies.
Protocols differ between the studies behind these lines. ≈ marks a conversion by molar mass, not a printed value.
Observed: microbial growth

| SMILES | organism | test | test system | MIC |
| --- | --- | --- | --- | --- |
| CO/N=C(\C(=O)N[C@@H]1C(=O)N2C(C(=O)O)=CCS[C@H]12)c1csc(N)n1 | Enterobacter cloacae | broth dilution | ATCC13047 | 2 µg/mL (≈ 5.22 µM) |
| Cc1ccc2[nH]nc(-c3nnc(Nc4ccc(F)cc4Cl)s3)c2c1 | Serratia marcescens | – | ATCC8100 | 85.2 µg/mL (≈ 237 µM) |
| Cc1ccc(N=Nc2c(N)nn3c(-c4ccc(C)cc4)cc(-c4ccc(OCc5ccccc5)cc4)nc23)cc1 | Enterobacter cloacae | – | ATCC23355 | 15.6 µg/mL (≈ 29.7 µM) |
| CCCCCCC#Cc1cncc(-c2nnc(SCc3cc(C(F)(F)F)cc(C(F)(F)F)c3)n2CCCN)c1 | Enterobacter cloacae | broth dilution | DSM30054 | > 64 µg/mL |
| COc1ccc(N=Nc2c(N)nn3c(-c4ccc(Cl)cc4Cl)cc(-c4ccc(OCc5ccccc5)cc4)nc23)cc1 | Enterobacter cloacae | – | ATCC23355 | 62.5 µg/mL (≈ 105 µM) |
| Cc1ccc2[nH]nc(-c3nnc(Nc4ccc(C)c(C)c4)s3)c2c1 | Serratia marcescens | – | ATCC8100 | 123 µg/mL (≈ 366 µM) |
| C[C@@H](O)[C@H]1C(=O)N2C(C(=O)O)=C(S[C@@H]3CN[C@H](C(=O)N(C)C)C3)[C@H](C)[C@H]12 | Enterobacter cloacae | broth dilution | ATCC13047 | 0.125 µg/mL (≈ 0.326 µM) |
| Cc1ccc(N=Nc2c(N)nn3c(-c4ccco4)cc(-c4ccc(OCc5ccccc5)cc4)nc23)cc1 | Enterobacter cloacae | – | ATCC23355 | 31.3 µg/mL (≈ 62.5 µM) |
| CCCCCCC#Cc1cncc(-c2nnc(SCc3cc([N+](=O)[O-])cc([N+](=O)[O-])c3)n2CCOC2OC(CN)C(O)C2O)c1 (stereo not shown) | Enterobacter cloacae | broth dilution | DSM30054 | 64 µg/mL (≈ 99.7 µM) |
| Cc1cc(O)cc(Nc2nnc(-c3n[nH]c4ccc(C)cc34)s2)c1 | Serratia marcescens | – | ATCC8100 | 125 µg/mL (≈ 370 µM) |
| COc1ccc(N=Nc2c(N)nn3c(-c4ccco4)cc(-c4ccc(OCc5ccccc5)cc4)nc23)cc1 | Enterobacter cloacae | – | ATCC23355 | 7.81 µg/mL (≈ 15.1 µM) |
| Cc1ccc2[nH]nc(-c3nnc(Nc4ccc(Cl)c(Br)c4)s3)c2c1 | Serratia marcescens | – | ATCC8100 | 270 µg/mL (≈ 641 µM) |
| CCCCCCC#Cc1cncc(-c2nnc(SCc3cc([N+](=O)[O-])cc([N+](=O)[O-])c3)n2C2CCNCC2)c1 | Enterobacter cloacae | broth dilution | DSM30054 | > 64 µg/mL |
| CC1(C)S[C@@H]2[C@H](NC(=O)[C@H](N)c3ccc(O)cc3)C(=O)N2[C@H]1C(=O)O | Enterobacter cloacae | broth dilution | ATCC13047 | > 64 µg/mL |
| CCCCCCC#Cc1cncc(-c2nnc(SCc3ccc([N+](=O)[O-])o3)n2CCCN)c1 | Enterobacter cloacae | broth dilution | DSM30054 | > 64 µg/mL |
| Cc1cc(Nc2nnc(-c3n[nH]c4ccc(C)cc34)s2)cc([N+](=O)[O-])c1 | Serratia marcescens | – | ATCC8100 | 198 µg/mL (≈ 540 µM) |
